Published values gathered from unrelated publications.
Protocols differ between the studies behind these lines.
CDK17: Cyclin-dependent kinase 17 (CDK17, Homo sapiens, UniProt Q00537)
CDK17 with cyclin Y: Cyclin-dependent kinase 17, with cyclin Y (CDK17, Homo sapiens, UniProt Q00537)

SMILES	target	assay	conditions	endpoint	value
COc1ccc2cc(OCC3(C(=O)O)CN(C(=O)c4ccc(F)cc4)C3)ccc2c1	CDK17	cell-free assay, competition with immobilised ligand	1 µM	remaining binding	100%
Cn1c2c(c3ccccc31)C(C#N)C(C)(C)NC2=O (stereo not shown)	CDK17	thermal stability, DSF	10 µM	ΔTm	0 °C
Cc1ccc(C(=O)Nc2ccc(CN3CCN(C)CC3)c(C(F)(F)F)c2)cc1C#Cc1cnc2cccnn12	CDK17	enzyme activity, inhibitor	23.5 nM	remaining activity	7.6%
CC(C)CC(=O)N1CCc2nc(-c3ccc(Br)cc3)nc(N(C)Cc3ccccc3)c2C1	CDK17	cell-free assay, competition with immobilised ligand	0.1 µM	remaining binding	100%
O=C(Nc1cnn(-c2csc(C(=O)NC3COC3)c2)c1)Nc1ccccc1Cl	CDK17 with cyclin Y	enzyme activity, inhibitor	5 µM	remaining activity	106%
C[C@@H](c1cccc(C#N)c1)n1cc(Cl)cc(C(N)=O)c1=N	CDK17	cell-free assay, competition with immobilised ligand	1 µM	remaining binding	84%
Cc1sc(C(=O)NC2COC2)cc1-n1cc(NC(=O)Nc2c(F)cccc2Cl)cn1	CDK17 with cyclin Y	enzyme activity, inhibitor	10 µM	remaining activity	102%
Cn1c2c(Cl)c(Cl)ccc2c2cc[nH]c(=O)c21	CDK17	thermal stability, DSF	10 µM	ΔTm	-0.4 °C
C[C@@H]1CCN(c2nccc(-c3cnn4ncccc34)n2)C1	CDK17	binding	1 µM	remaining binding	100%
Cn1c2c(Cl)c(Cl)ccc2c2cn[nH]c(=O)c21	CDK17	thermal stability, DSF	10 µM	ΔTm	0.5 °C
c1ccc(CNc2nc(N3CCOc4ccccc43)nc3c2CCCC3)cc1	CDK17	target engagement in cells, inhibitor, chemoproteomics	20 mM	inhibition	-12.4%
O=C(N[C@H]1CCCCC/C=C\C2C[C@@]2(C(=O)O)NC(=O)[C@@H]2C[C@@H](Oc3ccncc3)CN2C1=O)OC1CCCC1 (stereo partly shown)	CDK17	binding, competition with immobilised ligand	1 µM	remaining binding	89%
Cn1c2c(Cl)c(Cl)ccc2c2cc(N)[nH]c(=O)c21	CDK17	thermal stability, DSF	10 µM	ΔTm	0.6 °C
